Results from ChEMBL document CHEMBL1122443, “Synthesis and antitumor evaluation of selected 5,6-disubstituted 1(2)H-indazole-4,7-diones” (1983).

How the values were obtained:
Type in all cases: functional
[1] = test system: Mus musculus; experiment: Antitumor activity in CF1 mice bearing Ehrlich ascites carcinoma measured as percentage inhibition at 5 mg/kg
Method in brief: (§1)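 Ehrlich ascites model in male CF1 mice (22–25 g): 2 × 10⁶ cells ip on day 0, ip dosing days 1–8, kill on day 9. Percent inhibition = 100 − [(treated volume × treated ascrit)/(control volume × control ascrit)]. Greater than 80% was taken as significant. Vehicle was 0.05% Tween 80, alone or with 5% absolute EtOH. 6-Mercaptopurine was the positive control.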

[2] = test system: Mus musculus; experiment: Antitumor activity in CF1 mice bearing Ehrlich ascites carcinoma measured as percentage inhibition at 6 mg/kg; method in brief: as §1
[3] = test system: Mus musculus; experiment: Antitumor activity in CF1 mice bearing Ehrlich ascites carcinoma measured as ascites volume at 5 mg/kg
Method in brief: (§2)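 Male CF1 mice (22–25 g) received 2 × 10⁶ Ehrlich carcinoma cells ip on day 0. Dosing was ip daily on days 1–8, with sacrifice on day 9. Ascites fluid volume per mouse and ascrit (packed cell volume) were measured for each group. Vehicle was 0.05% Tween 80, or 5% absolute EtOH in 0.05% Tween 80, used for both compound and control. 6-Mercaptopurine was the positive control.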

[4] = test system: Mus musculus; experiment: Antitumor activity in CF1 mice bearing Ehrlich ascites carcinoma measured as ascites volume at 6 mg/kg; method in brief: as §2
[5] = test system: Mus musculus; experiment: Average days survived for treated / average days survived for control at 0.5 (mg/kg); 10.5/9.2
[6] = test system: Mus musculus; experiment: Average days survived for treated / average days survived for control at 1 (mg/kg); 11/9.2
[7] = test system: Mus musculus; experiment: Average days survived for treated / average days survived for control at 10 (mg/kg); 12.6/9.2
[8] = test system: Mus musculus; experiment: Average days survived for treated / average days survived for control at 15 (mg/kg); 9.2/9.2
[9] = test system: Mus musculus; experiment: Average days survived for treated / average days survived for control at 20 (mg/kg); 3.6/9.2
[10] = test system: Mus musculus; experiment: Average days survived for treated / average days survived for control at 5 (mg/kg); 10.9/9.2
[11] = test system: Mus musculus; experiment: Antitumor activity in CF1 mice bearing Ehrlich ascites carcinoma measured as survivors on day 9 at 5 mg/kg; 5/5
[12] = test system: Mus musculus; experiment: Antitumor activity in CF1 mice bearing Ehrlich ascites carcinoma measured as survivors on day 9 at 6 mg/kg; 5/6
[13] = test system: Mus musculus; experiment: Antitumor activity in CF1 mice bearing Ehrlich ascites carcinoma measured as percent ascrit packed cell volume at 5 mg/kg; method in brief: as §2
[14] = test system: Mus musculus; experiment: Antitumor activity in CF1 mice bearing Ehrlich ascites carcinoma measured as percent ascrit packed cell volume at 6 mg/kg; method in brief: as §2
[15] = test system: Mus musculus; experiment: Anti tumor activity in mice bearing lymphocytic leukemia P-388 at 0.5 mg/kg
Method in brief: (§3)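 Male BDF1 mice (20–23 g) were inoculated ip with 1 × 10⁶ P-388 leukemia cells on day 0. Compound was given ip once daily on days 1–14 in 0.05% Tween 80 vehicle, with a vehicle control group and 5-fluorouracil as positive control. Activity was scored as % T/C, average days survived treated/control, with >125% taken as significant.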

[16] = test system: Mus musculus; experiment: Anti tumor activity in mice bearing lymphocytic leukemia P-388 at 1 mg/kg; method in brief: as §3
[17] = test system: Mus musculus; experiment: Anti tumor activity in mice bearing lymphocytic leukemia P-388 at 10 mg/kg
Method in brief: (§4)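 Male BDF1 mice (20–23 g) inoculated ip with 1 × 10⁶ P-388 lymphocytic leukemia cells on day 0. Test agents were given ip once daily on days 1–14, with 0.05% Tween 80 as vehicle for treated and control groups. Read-out is %T/C, the mean days survived by treated over control. Values above 125% were counted as significant. 5-Fluorouracil was the positive control.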

[18] = test system: Mus musculus; experiment: Anti tumor activity in mice bearing lymphocytic leukemia P-388 at 12 mg/kg; method in brief: as §4
[19] = test system: Mus musculus; experiment: Anti tumor activity in mice bearing lymphocytic leukemia P-388 at 15 mg/kg; method in brief: as §4
[20] = test system: Mus musculus; experiment: Anti tumor activity in mice bearing lymphocytic leukemia P-388 at 20 mg/kg; method in brief: as §4
[21] = test system: Mus musculus; experiment: Anti tumor activity in mice bearing lymphocytic leukemia P-388 at 5 mg/kg; method in brief: as §3
[22] = test system: Mus musculus; experiment: Average days survived for treated / average days survived for control at 12 (mg/kg); 9/9.2
[23] = test system: Mus musculus; experiment: Antitumor activity in CF1 mice bearing Ehrlich ascites carcinoma measured as survivors on day 9 at 3 mg/kg; 3/6
[24] = test system: Mus musculus; experiment: Antitumor activity in CF1 mice bearing Ehrlich ascites carcinoma measured as ascites volume at 3 mg/kg; method in brief: as §2
[25] = test system: Mus musculus; experiment: Average days survived for treated / average days survived for control at 1 (mg/kg); 10.2/9.2
[26] = test system: Mus musculus; experiment: Antitumor activity in CF1 mice bearing Ehrlich ascites carcinoma measured as percentage inhibition at 3 mg/kg; method in brief: as §1
[27] = test system: Mus musculus; experiment: Antitumor activity in CF1 mice bearing Ehrlich ascites carcinoma measured as percent ascrit packed cell volume at 3 mg/kg; method in brief: as §2
[28] = test system: Mus musculus; experiment: Antitumor activity in CF1 mice bearing Ehrlich ascites carcinoma measured as percentage inhibition at 50 mg/kg; method in brief: as §1
[29] = test system: Mus musculus; experiment: Antitumor activity in 18 CF1 mice bearing Ehrlich ascites carcinoma measured as survivors on day 9 at 50 mg/kg; 16/18
[30] = test system: Mus musculus; experiment: Antitumor activity in CF1 mice bearing Ehrlich ascites carcinoma measured as ascites volume at 50 mg/kg; method in brief: as §2
[31] = test system: Mus musculus; experiment: Antitumor activity in CF1 mice bearing Ehrlich ascites carcinoma measured as percent ascrit packed cell volume at 50 mg/kg; method in brief: as §2

For `O=C1C(Cl)=C(Cl)C(=O)c2[nH]ncc21`, the inhibition in vivo at 5 mg/kg [1] was 98.6%, the inhibition in vivo at 6 mg/kg [2] was 85.4% and the ascites volume [3] was 0.48 ml mouse-1. The ascites volume [4] was 0.6 ml mouse-1, the “Average survival (days)” value [5] was 10.5 and the “Average survival (days)” value [6] was 11. The “Average survival (days)” value [7] was 12.6, the “Average survival (days)” value [8] was 9.2 and the “Average survival (days)” value [9] was 3.6. For the same compound, the “Average survival (days)” value [10] was 10.9, the Survivors [11] was 5 and the Survivors [12] was 5. For the same compound, the packed cell volume [13] was 4.5%, the packed cell volume [14] was 24.1% and the T/C [15] was 114%. It also gave a T/C [16] of 120%, a T/C [17] of 137% and a T/C [18] of 98%. For the same compound, the T/C [19] was 104%, the T/C [20] was 39% and the T/C [21] was 118%. The “Average survival (days)” value [22] was 9.

For `Cc1noc2c1C(=O)C(Cl)=C(Cl)C2=O`, the inhibition in vivo at 5 mg/kg [1] was 100%, the Survivors [23] was 3 and the ascites volume [24] was 0 ml mouse-1. For the same compound, the ascites volume [3] was 0 ml mouse-1, the “Average survival (days)” value [25] was 10.2 and the Survivors [11] was 5. The inhibition in vivo at 3 mg/kg [26] was 100%, the packed cell volume [27] was 0% and the packed cell volume [13] was 0%. The T/C [16] was 111%.

`Sc1ncnc2nc[nH]c12` [MERCAPTOPURINE ANHYDROUS] gave an inhibition in vivo at 50 mg/kg [28] of 96.3%, a Survivors [29] of 16 and an ascites volume [30] of 0.2 ml mouse-1. The packed cell volume [31] was 10.5%.
